The test system of one data set is Influenza A virus. Put plainly: Antiviral activity against Influenza A virus (A/Puerto Rico/8/34(H1N1)) infected in MDCK cells assessed as protection against virus-induced reduction in cell viability after 3 to 6 days by MTS assay. The format is functional, organism-based. The conditions noted are these: A/Puerto Rico/8/1934(H1N1). The method, boiled down:
(§1)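 MDCK cells seeded at 9000/well and infected one day later (semiconfluent) with 100 CCID50 virus. Medium was FCS-free Ultra MDCK with 2 μg/mL TPCK-trypsin. Serial five-fold compound dilutions (top 100 μM) were added with the virus, followed by 3–6 days at 35 °C. MTS read-out gave % protection versus virus and mock controls. EC50 was interpolated from semi-log curves; mean of two or three experiments.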
In general terms: Tetrazolium dyes change colour on reduction, which living cells bring about.

For the next data set, the system named is Influenza B virus. Put plainly: Antiviral activity against Influenza B virus B/Ned/537/05 infected in MDCK cells assessed as protection against virus-induced reduction in cell viability after 3 to 6 days by MTS assay. As to conditions: B/Ned/537/05, MDCK. The class given is functional, organism-based. The method, boiled down: as §1
The nature of data set [1]: Cytotoxicity against MDCK cells assessed as alterations in normal cell morphology measured after 3 to 6 days by microscopic analysis. The class given is cell-based, Canis lupus familiaris. The conditions noted are these: dog. In short, it runs like this: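 Uninfected MDCK cultures in FCS-free Ultra MDCK medium with trypsin received five-fold compound dilutions (up to […]) for 3–6 days at 35 °C. Microscopy scored morphology, and MCC was taken as the lowest concentration causing minimal rounding, shrinking or lysis.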

Another data set deals with MDCK. Put plainly: Cytotoxicity against MDCK cells assessed as reduction in cell viability measured after 3 to 6 days by MTS assay. The conditions noted are these: dog. The class given is cell-based, Canis lupus familiaris. The method, boiled down: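 Mock-infected MDCK plates were run in parallel (FCS-free Ultra MDCK medium with TPCK-trypsin) with serial five-fold dilutions up to […], 35 °C for 3–6 days. CC50 was interpolated from semi-log dose-response curves; mean of two or three experiments.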

For data set [2], the system named is Respiratory syncytial virus. Put plainly: Antiviral activity against Respiratory syncytial virus Long infected in human HeLa cells assessed as inhibition of virus-induced cytopathic effect after 3 to 6 days by MTS based microscopy. The format is functional, organism-based. Background: Damage to the host cells serves as the signal in cytopathic effect assays.

Data set [3] in a line: Cytotoxicity against human HeLa cells assessed as alterations in normal cell morphology measured after 3 to 6 days by microscopic analysis. The class given is cell-based. In short, it runs like this:
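Mock-infected HeLa cultures in 2% FCS medium received serial five-fold dilutions […] for 3–6 days at 37 °C. MCC was the lowest concentration giving microscopically visible minimal change in cell morphology (rounding, shrinking, lysis).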

The test system of a further data set is Vero. Put plainly: Cytotoxicity against African green monkey Vero cells assessed as reduction in cell viability measured after 3 to 6 days by MTS assay. The conditions noted are these: chlorocebus sabaeus. The class given is cell-based.
Another data set deals with Human alphaherpesvirus 1. Put plainly: Antiviral activity against Herpes simplex virus type 1 infected in human HEL299 cells assessed as inhibition of virus-induced cytopathic effect after 3 to 6 days by MTS assay. The class given is functional, organism-based.
The subject of a further data set is Human alphaherpesvirus 2. Put plainly: Antiviral activity against Herpes simplex virus type 2 infected in human HEL299 cells assessed as inhibition of virus-induced cytopathic effect after 3 to 6 days by MTS assay. The format is functional, organism-based.
For the next data set, the system named is Vaccinia virus. Put plainly: Antiviral activity against Vaccinia virus infected in human HEL299 cells assessed as inhibition of virus-induced cytopathic effect after 3 to 6 days by MTS assay. The format is functional, organism-based. As to conditions: Orthopoxvirus vaccinia.
The subject of another data set is Human adenovirus 2. Put plainly: Antiviral activity against Human adenovirus type 2 infected in human HEL299 cells assessed as inhibition of virus-induced cytopathic effect after 3 to 6 days by MTS assay. The class given is functional, organism-based.
The test system of data set [4] is Human immunodeficiency virus. Put plainly: Antiviral activity against HIV. The format is functional, organism-based.
Another data set concerns Human coronavirus 229E. Put plainly: Antiviral activity against Human coronavirus 229E infected in human HEL299 cells assessed as inhibition of virus-induced cytopathic effect after 3 to 6 days by MTS assay. The format is functional, organism-based.
For another data set, the system named is Human respirovirus 3. Put plainly: Antiviral activity against Parainfluenza virus 3 infected in African green monkey Vero cells assessed as inhibition of virus-induced cytopathic effect after 3 to 6 days by MTS assay. The format is functional, organism-based.
Data set [5] relates to Vesicular stomatitis virus. Put plainly: Antiviral activity against Vesicular stomatitis virus infected in human HEL299 cells assessed as inhibition of virus-induced cytopathic effect after 3 to 6 days by MTS assay. The class given is functional, organism-based.
Another data set concerns Sindbis virus. Put plainly: Antiviral activity against Sindbis virus infected in African green monkey Vero cells assessed as inhibition of virus-induced cytopathic effect after 3 to 6 days by MTS assay. The format is functional, organism-based.
Another data set relates to Yellow fever virus. Put plainly: Antiviral activity against Yellow fever virus infected in African green monkey Vero cells assessed as inhibition of virus-induced cytopathic effect after 3 to 6 days by MTS assay. The format is functional, organism-based.
The test system of a further data set is Punta Toro virus. Put plainly: Antiviral activity against Punta Toro virus infected in African green monkey Vero cells assessed as inhibition of virus-induced cytopathic effect after 3 to 6 days by MTS assay. The class given is functional, organism-based.
The test system of another data set is Coxsackievirus B4. Put plainly: Antiviral activity against Coxsackie B4 virus infected in human HeLa cells assessed as inhibition of virus-induced cytopathic effect after 3 to 6 days by MTS assay. The format is functional, organism-based.
In data set [6] the test system is Mammalian orthoreovirus 1. Put plainly: Antiviral activity against Reovirus-1 infected in African green monkey Vero cells assessed as inhibition of virus-induced cytopathic effect after 3 to 6 days by MTS assay. The format is functional, organism-based.
The target of another data set is T1, Dihydrofolate reductase (Homo sapiens, UniProt P00374).
T1 sequence (P00374 whole entry): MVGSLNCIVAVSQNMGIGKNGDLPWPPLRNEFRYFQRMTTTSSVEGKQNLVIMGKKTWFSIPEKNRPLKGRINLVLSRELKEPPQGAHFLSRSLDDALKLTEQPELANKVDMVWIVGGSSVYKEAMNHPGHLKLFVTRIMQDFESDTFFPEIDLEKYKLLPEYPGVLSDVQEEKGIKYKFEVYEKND
Put plainly: Binding affinity to human recombinant DHFR using dihydrofolate as substrate after 180 secs by spectrophotometric method. In short, it runs like this: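 Recombinant human DHFR (0.42 μM) in TES buffer with inhibitor, 60 μM DHF, and 120 μM NADPH added last to start the reaction. Absorbance at 340 nm was followed for 180 s. Six concentrations (1–32 μM) were run in duplicate. IC50 came from Dixon plots assuming competitive inhibition. Ki = IC50/(1+[S]/Km), with DHF Km 5 μM.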

The source made the active and inactive calls. The rule behind the calls is not given here.

Consider `CCS(=O)(=O)N1CCC2(CC1)N=C(N)N=C(N)N2CCOC`, for which the EC50 (in general, the concentration needed to bring the measured effect to its halfway point) with Influenza A virus was more than 100 µM; with Influenza B virus, 3 µM; in data set [2], more than 100 µM. The MCC in data set [1] and in data set [3] was more than 100 µM each time. Moreover, the CC50 (commonly the concentration at which the toxic effect on the cells reaches its halfway point) in the data set on MDCK is more than 100 µM. Moreover, in the data set with Vero, the Activity result is on record as “Non-Toxic”. Besides, the result (in the data set on Human alphaherpesvirus 1; with Human alphaherpesvirus 2; with Vaccinia virus; in the data set with Human adenovirus 2; in [4]; in the data set on Human coronavirus 229E) was inactive. In addition, the outcome (in the data set with Human respirovirus 3; in [5]; in the data set on Sindbis virus; in the data set with Yellow fever virus; in the data set with Punta Toro virus; in the data set on Coxsackievirus B4) was inactive. In addition, the result in data set [6] was inactive. In addition, on Dihydrofolate reductase, the Ki (usually the dissociation constant of the complex between target and ligand, obtained from inhibition or displacement) was 1400 nM.
As to `CCCN1C(N)=NC(N)=NC12CCN(S(=O)(=O)CCC)CC2`, the EC50 (in the data set on Influenza A virus; with Influenza B virus; in data set [2]) was more than 100 µM in each case. The MCC in data set [1] and in data set [3] was more than 100 µM in each case. Besides, the CC50 in the data set with MDCK was more than 100 µM. The Activity entry in the data set on Vero was “Non-Toxic”. Moreover, the result (in the data set on Human alphaherpesvirus 1; in the data set with Human alphaherpesvirus 2; in the data set with Vaccinia virus; in the data set on Human adenovirus 2; in [4]; in the data set on Human coronavirus 229E) was inactive. The result (with Human respirovirus 3; in data set [5]; with Sindbis virus; with Yellow fever virus; in the data set on Punta Toro virus; with Coxsackievirus B4) was inactive. In data set [6], the result was inactive.
As for `CCCN1C(N)=NC(N)=NC12CCN(C(=O)NCCC(=O)OCC)CC2`, the EC50 (in the data set on Influenza A virus; with Influenza B virus; in data set [2]) was more than 100 µM each time. Further, the MCC in [1] and in data set [3] was more than 100 µM throughout. Further, the CC50 in the data set on MDCK is more than 100 µM. The Activity entry in the data set on Vero is “Non-Toxic”. For the same molecule, the result (in the data set on Human alphaherpesvirus 1; in the data set on Human alphaherpesvirus 2; in the data set with Vaccinia virus; in the data set with Human adenovirus 2; in data set [4]; in the data set on Human coronavirus 229E) was inactive. The outcome (in the data set with Human respirovirus 3; in [5]; in the data set on Sindbis virus; in the data set on Yellow fever virus; in the data set with Punta Toro virus; in the data set on Coxsackievirus B4) was inactive. Moreover, the result in [6] was inactive.
On to `NC1=NC2(CCNCC2)N(c2cccc(Cl)c2)C(N)=N1`, for which the EC50 (in the data set with Influenza A virus; in the data set with Influenza B virus; in data set [2]) was more than 100 µM each time. For the same molecule, the MCC in [1] and in data set [3] was more than 100 µM in each case. In the data set with MDCK, the CC50 is more than 100 µM. In addition, the Activity result in the data set with Vero is “Non-Toxic”. Also, the outcome (in the data set with Human alphaherpesvirus 1; in the data set with Human alphaherpesvirus 2; in the data set on Vaccinia virus; with Human adenovirus 2; in data set [4]; with Human coronavirus 229E) was inactive. Further, the outcome (in the data set with Human respirovirus 3; in [5]; with Sindbis virus; in the data set on Yellow fever virus; in the data set with Punta Toro virus; in the data set on Coxsackievirus B4) was inactive. Moreover, the outcome in data set [6] was inactive.
On to `NC1=NC2(CCN(C(=O)c3ccc4ccccc4c3)CC2)N(c2cccc(Cl)c2)C(N)=N1`, for which the results for the EC50 (in the data set with Influenza A virus; in the data set on Influenza B virus; in data set [2]) were 28 µM, 4 µM and more than 100 µM, respectively. For the same molecule, the MCC is not below 4 µM in data set [1] and not below 100 µM in [3]. For the same molecule, the CC50 in the data set with MDCK is more than 100 µM. In addition, the Activity entry with Vero is recorded as “Non-Toxic”. For the same molecule, the result (in the data set with Human alphaherpesvirus 1; with Human alphaherpesvirus 2; in the data set on Vaccinia virus; with Human adenovirus 2; in [4]; in the data set on Human coronavirus 229E) was inactive. The outcome (with Human respirovirus 3; in [5]; in the data set on Sindbis virus; in the data set on Yellow fever virus; in the data set with Punta Toro virus; in the data set with Coxsackievirus B4) was inactive. The result in [6] was inactive.
On to `COCCN1C(N)=NC(N)=NC12CCN(S(=O)(=O)c1ccccc1)CC2`, for which the EC50 (with Influenza A virus; in the data set on Influenza B virus; in [2]) was more than 100 µM throughout. For the same molecule, the MCC in data set [1] and in [3] was more than 100 µM each time. In addition, the CC50 in the data set with MDCK was more than 100 µM. Moreover, the Activity result with Vero is recorded as “Non-Toxic”. Further, the outcome (in the data set on Human alphaherpesvirus 1; in the data set on Human alphaherpesvirus 2; in the data set on Vaccinia virus; in the data set with Human adenovirus 2; in [4]; in the data set on Human coronavirus 229E) was inactive. The outcome (in the data set with Human respirovirus 3; in data set [5]; with Sindbis virus; with Yellow fever virus; in the data set with Punta Toro virus; in the data set on Coxsackievirus B4) was inactive. Also, in data set [6], the outcome was inactive.
Consider `CCCCC(=O)N1CCC2(CC1)N=C(N)N=C(N)N2c1cccc(OC)c1`, for which the results for the EC50 (with Influenza A virus; in the data set with Influenza B virus; in [2]) were more than 100 µM, 28 µM and more than 100 µM, respectively. Also, the MCC is not below 100 µM in data set [1] and more than 100 µM in [3]. For the same molecule, in the data set with MDCK, the cytotoxic concentration (CC50) was more than 100 µM. The Activity entry in the data set with Vero is given as “Non-Toxic”. Further, the result (with Human alphaherpesvirus 1; in the data set on Human alphaherpesvirus 2; in the data set with Vaccinia virus; in the data set on Human adenovirus 2; in data set [4]; in the data set with Human coronavirus 229E) was inactive. Besides, the result (in the data set with Human respirovirus 3; in data set [5]; with Sindbis virus; with Yellow fever virus; in the data set on Punta Toro virus; in the data set with Coxsackievirus B4) was inactive. In [6], the outcome was inactive.

Values taken from ChEMBL document CHEMBL4152296, “Synthesis, biological evaluation and molecular modeling of novel azaspiro dihydrotriazines as influenza virus inhibitors targeting the host factor dihydrofolate reductase (DHFR)” (Eur J Med Chem, 2018).
